The source of these data is ChEMBL document CHEMBL5712890, “Sensitivity and engineered resistance of myeloid leukemia cells to BRD9 inhibition” (Nat Chem Biol, 2016).

The test system of test [1] is HL-60. Kind of test: Antiproliferative activity against human HL-60 cells assessed as inhibition of cell growth for 7 days by cell titre glo assay. Type of test: functional. As to conditions: HL-60, 168 h, time 7 day. The gist of the method: (§1)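 Human cancer cell lines in RPMI-1640 (leukemia) or DMEM (solid) with 10 % FBS, grown 7 days with rising inhibitor concentrations. Proliferation read by CellTiter-Glo, normalized to DMSO control.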

Test [2] in a line: Antiproliferative activity against mouse RN2 cells transduced with BRD9 assessed as inhibition of cell growth for 7 days by cell titre glo assay (reference value: 6.144 uM). As to conditions: RN2, 168 h.
For test [3], the system named is Jurkat. Kind of test: Antiproliferative activity against human Jurkat cells assessed as inhibition of cell growth for 7 days by cell titre glo assay. Type of test: functional. As to conditions: 168 h, time 7 day. The gist of the method: as §1
The nature of test [4]: Antiproliferative activity against mouse RN2 cells transduced with BRD9-BET assessed as inhibition of cell growth for 7 days by cell titre glo assay (reference value: 6.144 uM). Particulars: RN2, 168 h.
A short description of test [5]: Antiproliferative activity against mouse RN2 cells transduced with BRD9-BET assessed as inhibition of cell growth for 7 days by cell titre glo assay (reference value: 0.757 uM). As to conditions: RN2, 168 h.
Test [6] in a line: Antiproliferative activity against mouse RN2 cells transduced with BRD9 assessed as inhibition of cell growth for 7 days by cell titre glo assay (reference value: 0.757 uM). As to conditions: RN2, 168 h.
Test [7] is described as follows: Antiproliferative activity against mouse RN2 cells assessed as inhibition of cell growth for 7 days by cell titre glo assay. Particulars: RN2, 168 h.
The target in test [8] is T1, ATPase family AAA domain-containing protein 2B (Homo sapiens, UniProt Q9ULI0).
T1 sequence (Q9ULI0 whole entry): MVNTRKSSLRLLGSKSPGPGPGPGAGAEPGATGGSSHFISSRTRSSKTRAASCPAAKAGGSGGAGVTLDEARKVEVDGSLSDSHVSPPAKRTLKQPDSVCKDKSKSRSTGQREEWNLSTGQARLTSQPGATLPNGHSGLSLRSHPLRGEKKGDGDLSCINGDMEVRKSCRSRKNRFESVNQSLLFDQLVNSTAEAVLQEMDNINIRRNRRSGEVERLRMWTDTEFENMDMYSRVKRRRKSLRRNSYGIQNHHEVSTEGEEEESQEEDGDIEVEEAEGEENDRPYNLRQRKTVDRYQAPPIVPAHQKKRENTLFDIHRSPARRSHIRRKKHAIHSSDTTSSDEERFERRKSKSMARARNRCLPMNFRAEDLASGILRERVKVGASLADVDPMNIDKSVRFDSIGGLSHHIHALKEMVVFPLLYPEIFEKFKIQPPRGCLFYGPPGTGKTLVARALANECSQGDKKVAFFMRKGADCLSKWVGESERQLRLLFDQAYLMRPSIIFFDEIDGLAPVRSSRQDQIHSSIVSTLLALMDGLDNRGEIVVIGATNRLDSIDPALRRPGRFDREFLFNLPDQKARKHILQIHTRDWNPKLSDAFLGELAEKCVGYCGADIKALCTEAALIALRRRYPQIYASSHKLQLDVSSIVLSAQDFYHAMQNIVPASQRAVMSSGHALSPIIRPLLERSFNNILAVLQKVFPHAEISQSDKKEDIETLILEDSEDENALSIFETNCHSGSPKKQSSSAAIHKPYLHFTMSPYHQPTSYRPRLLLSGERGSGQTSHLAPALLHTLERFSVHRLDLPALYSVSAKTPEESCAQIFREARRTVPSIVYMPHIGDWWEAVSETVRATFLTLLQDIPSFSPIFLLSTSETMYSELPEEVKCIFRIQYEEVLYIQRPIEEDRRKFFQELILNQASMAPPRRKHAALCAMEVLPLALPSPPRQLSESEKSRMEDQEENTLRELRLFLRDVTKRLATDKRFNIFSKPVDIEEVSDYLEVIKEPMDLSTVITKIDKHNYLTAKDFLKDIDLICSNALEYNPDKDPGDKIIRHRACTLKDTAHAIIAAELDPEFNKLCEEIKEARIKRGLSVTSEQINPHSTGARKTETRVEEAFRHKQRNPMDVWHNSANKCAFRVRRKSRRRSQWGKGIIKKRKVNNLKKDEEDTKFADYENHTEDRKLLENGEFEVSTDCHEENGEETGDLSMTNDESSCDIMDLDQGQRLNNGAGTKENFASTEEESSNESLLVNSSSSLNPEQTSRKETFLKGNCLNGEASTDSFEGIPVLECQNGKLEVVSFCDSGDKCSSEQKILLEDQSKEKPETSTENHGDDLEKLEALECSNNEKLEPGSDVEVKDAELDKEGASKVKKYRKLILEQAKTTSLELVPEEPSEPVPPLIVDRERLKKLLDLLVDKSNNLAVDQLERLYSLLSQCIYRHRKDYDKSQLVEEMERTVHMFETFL
Kind of test: Binding affinity to KIAA1240 (unknown origin) assessed as dissociation constant by bromoKdselect analysis.

Test [9] can be described thus: Antiproliferative activity against mouse RN2 cells transduced with BRD9-BET assessed as inhibition of cell growth for 7 days by cell titre glo assay (reference value: 610 nM). As to conditions: RN2, 168 h.
Test [10] is described as follows: Antiproliferative activity against mouse RN2 cells transduced with BRD9 assessed as inhibition of cell growth for 7 days by cell titre glo assay (reference value: 1709 nM). Particulars: RN2, 168 h.
A short description of test [11]: Antiproliferative activity against mouse RN2 cells transduced with BRD9-BET assessed as inhibition of cell growth for 7 days by cell titre glo assay (reference value: 1709 nM). Particulars: RN2, 168 h.
A short description of test [12]: Antiproliferative activity against mouse RN2 cells transduced with BRD9 assessed as inhibition of cell growth for 7 days by cell titre glo assay (reference value: 323 nM). Particulars: RN2, 168 h.
A short description of test [13]: Antiproliferative activity against mouse RN2 cells transduced with BRD9-BET assessed as inhibition of cell growth for 7 days by cell titre glo assay (reference value: 323 nM). As to conditions: RN2, 168 h.
A short description of test [14]: Antiproliferative activity against mouse RN2 cells transduced with wild type EZH2 assessed as inhibition of cell growth for 7 days by cell titre glo assay (reference value: 5.1 uM). Particulars: RN2, 168 h.
Test [15] can be described thus: Antiproliferative activity against mouse RN2 cells transduced with EZH2 harboring SET domain of EZH1 assessed as inhibition of cell growth for 7 days by cell titre glo assay (reference value: 5.1 uM). Particulars: RN2, 168 h.

With `Cc1cc(=O)n(C)c2cc(N3C(=O)CC[C@H](NS(=O)(=O)CC(C)C)[C@H]3c3ccc(Cl)cc3)ccc12`, the concentration for 50% growth inhibition (GI50) (in general, the concentration that inhibits growth by half) worked out at 5030 nM in test [1], 6.87 µM in test [2], 10.5 µM in test [3] and 9.38 µM in test [4].
Take `CCn1cc(-c2cccc(C(F)(F)F)c2)c2sc(C(=N)NC3CCS(=O)(=O)CC3)cc2c1=O`: the GI50 in test [5] turned out to be 2690 nM; in [1], 433 nM; in test [6] it was 1250 nM; in test [3] it was 3.64 µM.
For the molecule `COc1cc(-c2cn(C)c(=O)c3cnccc23)cc(OC)c1CN(C)C`, the 50% growth inhibitory concentration (GI50) in [7] was 476 nM; in test [9], more than 10 µM. Besides, in [8], the dissociation constant (Kd) (usually a measure of binding affinity in units of concentration) was 1000 nM.
With `COc1cc(-c2cc(C)c(=O)n(C)c2C)cc(OC)c1CN(C)C`, the 50% growth inhibitory concentration (GI50) in test [10] is 1030 nM; in [11] it was more than 10 µM.
On to `COc1cc(-c2cn(C)c(=O)c3ccccc23)cc(OC)c1CN(C)C`, for which the GI50 worked out at 160 nM in test [12] and 4.48 µM in test [13].
As to `CC[C@H](C)n1cc(C)c2c(C(=O)NCc3c(C)cc(C)[nH]c3=O)cc(-c3ccc(N4CCNCC4)nc3)cc21` [GSK2816126], the GI50 in test [14] is 6.2 µM; in [15], more than 10 µM.
